PG9 Ab binder: small molecules binding HIV-1 gp120 antibody PG9 | inhibition, % at 6.7 µM | hit rate 0.43% among 360,000 | TR-FRET gp120-PG9 antibody binding; in the data active = inhibition above about 8.5%
MC4R antag cAMP: antagonists of human melanocortin 4 receptor (MC4R). P32245. AID 540295. hit rate 0.48% among 360,000. inhibition, % at 6.5 µM. MC4R-expressing cells, MTII-stimulated cAMP, LANCE TR-FRET;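 active = inhibition above its plate's cutoff, the mean of tested wells on that plate plus 3 SD, cut at about 29% in these data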;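 also: 0% = Melanotan II alone and 100% = Melanotan II plus saturating MCL0020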
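Material: human MC4R-expressing U2OS cells. Probe or stimulus: Melanotan II challenge. Dosing: 6.5 µM single dose. Times: 30-min compound, 1-h challenge, 1-h detection, room temperature. Technique: TR-FRET with Eu-cAMP and labeled anti-cAMP, 671 nm. Replication: singlicate.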
MC4R barr agon: agonists of human melanocortin 4 receptor (MC4R) beta-arrestin; P32245; U2OS MC4R beta-arrestin complementation, luminescence; percent of melanotan II response, DMSO zero; activation, % at 8.9 µM; hit rate 0.98% among 360,000;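 active = activation above a per-plate cutoff, the mean activation of sample wells on that plate plus 3 SD, cut at about 8% in these data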
NTR1 agonist: NTR1 (human) agonism; P30989; NTR1-U2OS beta-arrestin-GFP spot imaging, agonist mode; activation, % at 20 µM; hit rate 0.17% among 330,000; AID 493036;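 active = activation at or above 40% of the spot to cytoplasm intensity ratio, with at least 20 cells analyzed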;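 also: 0% = DMSO without peptide and 100% = 100 nM NTR1 peptide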
Target sequence (P30989 whole entry, looked up): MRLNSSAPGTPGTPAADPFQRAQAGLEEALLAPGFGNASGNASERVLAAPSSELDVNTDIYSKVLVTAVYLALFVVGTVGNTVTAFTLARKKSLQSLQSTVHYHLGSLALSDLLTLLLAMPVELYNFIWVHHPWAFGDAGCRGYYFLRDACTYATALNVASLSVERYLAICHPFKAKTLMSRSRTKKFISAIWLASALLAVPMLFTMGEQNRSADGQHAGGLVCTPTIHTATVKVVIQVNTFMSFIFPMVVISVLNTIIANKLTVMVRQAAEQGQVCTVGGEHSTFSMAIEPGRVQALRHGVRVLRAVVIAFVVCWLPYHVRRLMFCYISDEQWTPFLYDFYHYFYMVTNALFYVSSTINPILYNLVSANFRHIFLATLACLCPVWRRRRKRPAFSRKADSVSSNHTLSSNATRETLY
NR1D1 modulator: Rev-erb alpha (human) modulation. activity, % at 10 µM. AID 1259318. hit rate 0.79% among 370,000. Rev-erbα–FITC-DNA binding, fluorescence polarization, 90 min;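 active = activity above about 14%, limit read from the data; passing the limit was not always enough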;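 also: 0% = DMSO wells with 35 nM protein and 100% = DMSO wells with 750 nM protein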
U2OS cAMP counter: nonselective cAMP signaling inhibitor, MC4R antagonist counter-screen | inhibition, % at 6.5 µM | parental U2OS, forskolin cAMP, LANCE TR-FRET | AID 602193 | hit rate 26% among 1,600 | shares compounds with MC4R antag cAMP;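 active = mean inhibition over triplicates above the low-control well mean plus 3 SD, set per campaign, cut at about 13% in these data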;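 also: signal is single emission at 671 nm which falls as cellular cAMP rises; 0% = forskolin-stimulated wells and 100% = buffer without forskolin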
MC4R antag conf: human MC4R cAMP antagonism confirmation; shares compounds with MC4R antag cAMP; MC4R-expressing cells, MTII-stimulated cAMP, TR-FRET; inhibition, % at 6.5 µM; hit rate 27% among 1,600; AID 602195; in the data active = inhibition above about 29%;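 also: 0% = agonist stimulated wells alone and 100% = agonist stimulated wells plus saturating reference antagonist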
Active calls of the source: *; · = no result shown. Only some compounds are listed: those with a hit (about 2.5% of all), similar ones and a draw of the others.

SMILES	PG9 Ab binder	MC4R antag cAMP	MC4R barr agon	NTR1 agonist	NR1D1 modulator	U2OS cAMP counter	MC4R antag conf
Nc1nc2c(ncn2[C@@H]2O[C@H](C(=O)N[C@H](Cc3ccccc3)C(=O)NCc3ccc4c(c3)OCO4)[C@@H](O)[C@H]2O)c(=O)[nH]1	0.1	·	·	·	2.2	·	·
COCCNC(=S)N/N=C/c1ccc([N+](=O)[O-])cc1	-0.2	-1.0	-0.5	-1.3	-1.3	·	·
O=C(C1=C(O)C(=O)N(CCN2CCOCC2)C1c1cccc(O)c1)c1cc2ccccc2o1 (stereo unspecified)	3.2	9.7	-2.4	-0.5	2.1	·	·
Cc1ccc(-n2c(SCC(=O)NCC3CCCO3)nc3ccccc3c2=O)cc1C (stereo unspecified)	0.0	-5.0	-0.9	-0.7	3.0	·	·
COc1cc(C(=O)NCC(=O)N/N=C\C(C)=C/c2ccccc2)cc(OC)c1OC	-2.9	30.5*	-0.3	0.7	-3.0	-1.3	-4.3
COC(=O)[C@]12CCCCC=C1N(Cc1ccc(OC)cc1)C(=O)[C@@H]2CC(=O)NCC12CC3CC(CC(C3)C1)C2	·	·	·	·	0.7	·	·
COc1ccc(NC(=O)Cn2c(CCC(=O)O)ccc2-c2ccccc2)cc1	0.7	16.1	-0.7	0.4	0.7	·	·
COC(=O)C1CN(Cc2ccccc2)CCS(=O)(=O)N1Cc1cccc(Cl)c1 (stereo unspecified)	·	·	·	·	-2.9	·	·
CS(=O)(=O)c1ccc(Sc2nc3ccccc3s2)c([N+](=O)[O-])c1	·	15.9	-3.4	7.9	·	·	·
COC(=O)C1CN(C2CC2)CCS(=O)(=O)N1Cc1cn(Cc2ccc(F)cc2)nn1 (stereo unspecified)	·	·	·	·	-5.9	·	·
C[C@H](CO)N1C[C@H](C)[C@@H](CN(C)C(=O)NC2CCCCC2)Oc2c(NC(=O)Nc3ccc(C(F)(F)F)cc3)cccc2C1=O	-1.5	29.9*	0.2	15.3	0.6	1.6	18.3
O=C(NC1CCCCN(Cc2cccc(Cl)c2)C1=O)c1ccc(F)c(F)c1 (stereo unspecified)	·	·	·	·	-3.8	·	·
N#Cc1c(N2CCN(C(=O)c3ccco3)CC2)nc(-c2ccccc2)c2c1CCCC2	1.4	34.3*	2.1	12.5	5.3	8.1	43.3*
Cc1ccc(NC(=O)[C@@H]2CC(=O)O[C@@H]2c2ccccc2)cc1C	·	·	·	·	-6.8	·	·
O=C1O/C(=C/c2ccccc2)c2ccccc21	-0.5	-4.9	0.4	1.3	-0.8	·	·
COC(=O)[C@H](C(C)C)N1Cc2nnn(Cc3ccc(C)cc3)c2-c2ccccc2S1(=O)=O	·	·	·	·	-1.3	·	·
O=S(=O)(/C(=C\c1ccc(C(F)(F)F)cc1)c1nc2ccccc2[nH]1)c1ccccc1	·	32.5*	-0.9	·	·	12.2	34.9*
Cc1nc(-c2cccc(NC(=O)c3ccc(Cl)c(S(=O)(=O)N4CCCC4)c3)c2)cs1	0.7	31.4*	-1.3	·	0.8	4.4	-12.4
COc1ccc(-c2nc(-c3ccccc3)c(-c3cccs3)[nH]2)cc1OC	2.3	17.0	1.8	7.9	9.8	·	·
CC(NC(=O)Cn1ncc(Cl)c(Cl)c1=O)C12CC3CC(CC(C3)C1)C2 (stereo unspecified)	·	81.1*	-2.4	·	·	32.4*	46.5*
COc1ccc(CN2C(=O)[C@]3(NCCc4c3[nH]c3ccc(OC)cc43)c3cc(F)ccc32)cc1	·	·	·	·	-6.3	·	·
CCOC(=O)c1c(NC(=O)CCl)sc(CN(C)C)c1-c1ccccc1	-1.6	47.9*	-2.9	6.6	0.8	22.9*	41.0*
O=C(Cn1ncc(Cl)c(Cl)c1=O)NC(=O)NC1CCCCC1	-0.3	38.2*	-0.7	15.0	-1.9	36.5*	67.4*
CCCCOc1c(Br)cc(/C=C2\N=C(C)OC2=O)cc1OCC	-0.7	33.3*	-0.9	0.3	4.8	0.1	-0.1
COC(=O)c1cc2c(c3c4cc(OC)ccc4n(S(=O)(=O)c4ccc(F)cc4)c13)C(=O)N(C)C2	0.6	·	·	·	-6.0	·	·
SMILES	PG9 Ab binder	MC4R antag cAMP	MC4R barr agon	NTR1 agonist	NR1D1 modulator	U2OS cAMP counter	MC4R antag conf
COCCCn1c(=O)/c(=C\c2cccc(OC)c2OC)s/c1=C(/C#N)C(=O)Nc1ccc(C(=O)O)cc1	-3.6	28.6*	0.2	2.7	-3.5	-7.9	-4.9
COC(=O)CSc1nc2ccccc2nc1SCC(=O)OC	2.3	36.5*	0.9	5.7	13.9	6.2	-4.3
Cc1nn(CCC(=O)NNC(=O)NCc2ccccc2)c(C)c1[N+](=O)[O-]	·	·	·	·	5.2	·	·
COc1ccc2nc(N/C(N)=N/C(=S)Nc3cccc(C)c3)nc(C)c2c1	-0.3	-5.5	-1.8	1.3	3.6	·	·
COc1ccc(COc2cc(-c3cccc(OC)c3)nc3ccc(NC(=O)c4cccnc4)cc23)cc1	-0.7	33.1*	-2.1	6.1	2.8	2.1	12.6
CCCC[C@@H]1C(=O)N2N=Cc3cscc3[C@H]2N2N=Cc3cscc3[C@@H]12	·	·	·	·	1.4	·	·
O=C(Cn1ncc(Cl)c(Cl)c1=O)Nc1ccc2c(c1)OCO2	0.1	36.6*	-3.8	9.5	0.4	28.3*	66.1*
Cc1cccc(-n2c(O)c(C=Nc3cc(O)ccc3C)c3ccccc3c2=O)n1	-1.5	31.2*	0.6	3.7	-14.2	2.0	-0.5
CC(C)(C)OC(=O)N1CCC(NC(=O)c2nc[nH]c2C(=O)NCC(=O)OCc2ccccc2)CC1	-1.4	34.4*	-0.7	2.2	3.3	9.0	8.4
Cc1cc2nnc(SCC(=O)N3CCCCCC3)n2c(N)n1	-1.4	29.3*	-1.5	0.2	-4.4	0.1	-11.7
CC1(C(=O)N/N=C/c2c(F)c(F)c(F)c(F)c2F)CC1(Cl)Cl (stereo unspecified)	0.9	32.2*	-3.4	23.7	4.5	11.2	54.5*
CC1CCN(C(=O)c2ccc3c(c2)NC(=O)/C(=C/c2ccccc2)S3)CC1	-0.7	35.4*	8.8*	9.6	-1.9	-1.4	1.6
CC/C(=N/Nc1ccc(Cl)cc1)c1cnnc(SC)n1	-1.5	-10.8	0.7	1.4	-3.3	·	·
O=C(O)CNS(=O)(=O)c1ccc(F)cc1	-0.6	7.1	0.8	0.7	0.5	·	·
C=CCC12C=C(OC)C(=O)C(C1=O)C1c3ccccc3CC12 (stereo unspecified)	·	·	·	·	-0.1	·	·
O=C(c1ccc(S(=O)(=O)N2CCCCC2)cc1)N(c1ccccn1)C1CCCCC1	-0.2	31.9*	-0.4	0.2	5.1	-6.4	-1.9
Cc1ccc(S(=O)(=O)NCCc2ccccc2)cc1	1.2	-0.6	-1.0	-1.4	0.6	·	·
NS(=O)(=O)c1ccc(CCNS(=O)(=O)c2ccc(Cl)nc2)cc1	-1.1	35.0*	-0.2	-0.4	-5.5	19.3*	3.7
Cc1coc2cc3oc(=O)c(CC(=O)N(C)CC(=O)O)c(C)c3cc12	2.1	29.3*	0.8	0.5	-1.8	18.5*	0.5
Cc1cccc(-n2nc3c(c2NC(=O)c2ccc(S(=O)(=O)N4CCOCC4)cc2)CSC3)c1C	-3.9	4.0	-2.2	·	-3.5	·	·
CCC(CO)Nc1cccc2c1S(=O)(=O)N(Cc1cn(Cc3ccc(F)cc3)nn1)Cc1ccccc1O2 (stereo unspecified)	·	·	·	·	2.1	·	·

Bioassay records deposited in PubChem by several laboratories.
